Cytotoxicity data for 95 compounds are collected here from ChEMBL document CHEMBL4513216, “Probing the Open Global Health Chemical Diversity Library for Multistage-Active Starting Points for Next-Generation Antimalarials” (ACS Infect Dis, 2020).

This data set can be described thus: Toxicity liver stage against HepG2, at 10uM. Format: cell-based. Also on record: test concentration 10 uM, cell line HepG2-A16-CD81EGFP. As to conditions: human, HepG2-A16-CD81EGFP cells; read-out: INHIBITION
An outline of the steps: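 Uninfected HepG2-A16-CD81EGFP cells, 3 × 10^3 per well, 1536-well, plated on prespotted compound at 10 μM final, parasite-free screening media added to match infected plates; puromycin 10 μM positive, DMSO 0.5% negative; run in parallel with 48 h PbLuc assay at 37 °C, 5% CO2; viability by CellTiter-Glo luminescence, normalized to controls.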

As to `Cc1cccc(CN2C[C@@H]3COC[C@]3(CNC(=O)c3ccccc3)C2)n1`, the cytotoxicity at 10 µM was -0.0606%.

On to `Nc1nc(N)c2c(n1)OC1(CCCN(Cc3nccs3)CC1)C2` (stereo not given), for which the cytotoxicity at 10 µM was -2.25%.

Regarding `O=C(c1cccnc1N1CCOCC1)N1CCCC(n2cccn2)C1` (stereo not given), the cytotoxicity at 10 µM was 0.985%.

Consider `O=C(NCCc1cccs1)[C@H]1CO[C@H]2CCN(C3CCC3)C[C@H]2C1`, for which the cytotoxicity at 10 µM was -116%.

For `CCC1=N[C@@]2(CC[C@@H]3CN(C(=O)NCC(C)C)C[C@@H]32)C(=O)N1CC(C)C`, the cytotoxicity at 10 µM was -3.64%.

With `NC(=O)C1CCN(c2ncc(-c3cnccn3)c([C@H]3CCCO3)n2)CC1`, the cytotoxicity at 10 µM is -0.24%.

With `COc1ccc2c(c1)CN(C)C(=O)CCN2CC(O)C(F)(F)F` (stereo not given), the cytotoxicity at 10 µM is -6.84%.

Regarding `CC(C)NC(=O)Nc1ccc2c(c1)ncn2CC(=O)NCCN(C)C`, the cytotoxicity at 10 µM is -8.15%.

`COC1CCN(C(=O)CC2CCCC2)CC(=O)N(C)c2ccccc21` (stereo not given): the cytotoxicity at 10 µM is -3.09%.

In the case of `CCc1ccccc1OC1CN(C(=O)c2sccc2N)C1`, the cytotoxicity at 10 µM turned out to be 14.4%.

Consider `O=C1CC(N2CCN(c3ccc(O)cc3)CC2)C(=O)N1Cc1cccs1` (stereo not given), for which the cytotoxicity at 10 µM was determined as 5.77%.

For `O=c1c2sccc2ncn1CC(O)CN1CCOCC1` (stereo not given), the cytotoxicity at 10 µM is 7.27%.

For the compound `c1cc(CN2C[C@H](OCC3CCOCC3)[C@H]3COC[C@H]32)co1`, the cytotoxicity at 10 µM was -4.8%.

Consider `Cc1cnn(CCNC(C)C(=O)NCCc2cccs2)c1` (stereo not given), for which the cytotoxicity at 10 µM was -9.38%.

Regarding `Cc1noc(C2CCCN(C(=O)c3cc(-c4ccccc4)on3)C2)n1` (stereo not given), the cytotoxicity at 10 µM was -7.14%.

As to `Cc1ccnc(C2CN(Cc3cnn(-c4ccccc4C(=O)O)c3)C2)n1`, the cytotoxicity at 10 µM was determined as 6%.

Turning to `CCc1nc(CN2CCCC(NCc3ccc(C(N)=O)cc3)C2)no1` (stereo not given), the cytotoxicity at 10 µM was -12.3%.

As for `CN(C)C(=O)COCC1CN(Cc2ccoc2)Cc2nnn(C)c21` (stereo not given), the cytotoxicity at 10 µM came to 1.81%.

In the case of `Cc1cc(-c2cnn(CCNC(=O)Cc3ccccn3)c2C2CC2)on1`, the cytotoxicity at 10 µM worked out at 2.8%.

As to `CC(C)(C)Cc1noc2ncc(C(=O)N3CCCSCC3)cc12`, the cytotoxicity at 10 µM was -20.5%.

As to `O=C(CCn1ccc2cc(Br)ccc21)NCc1ccc(C(=O)O)cc1`, the cytotoxicity at 10 µM was -11.8%.

Consider `Cc1ncc(C(=O)N2CCOC(C(=O)N3CCCCCC3)C2)c(C)n1` (stereo not given), for which the cytotoxicity at 10 µM stood at 3.67%.

Turning to `CCn1c(NCc2ccccc2)nc2c(C)nn(C)c2c1=O`, the cytotoxicity at 10 µM came out at 10.6%.

For the compound `CC(Cn1cccn1)NC(=O)NCc1ccc(S(C)(=O)=O)cc1` (stereo not given), the cytotoxicity at 10 µM came out at 3.64%.

On to `COCCN1CCCC(c2cncc(Oc3ccccc3OC)n2)C1` (stereo not given), for which the cytotoxicity at 10 µM was -22.8%.

Regarding `COc1ccc(Nc2cc(C)nc(C)n2)cc1N1CCCC1=O`, the cytotoxicity at 10 µM is -2.19%.

In the case of `COCC[C@]1(O)CCN(Cc2nc(C)c(C)s2)C[C@H]1C`, the cytotoxicity at 10 µM amounted to 2.14%.

For `[O-][S+](CCN1CCc2[nH]nc(C(F)(F)F)c2C1)c1ccccc1` (stereo not given), the cytotoxicity at 10 µM is -9.92%.

On to `CC(NC(=O)CCCOc1ccccc1)c1nnc2n1CCCCC2` (stereo not given), for which the cytotoxicity at 10 µM was -9.51%.

Consider `CSCC1CCN(C(=O)Cn2ncc(N3CCCCC3)cc2=O)CC1`, for which the cytotoxicity at 10 µM is -3.95%.

Turning to `Cc1noc(C)c1CN1CCCC2(CCN(C(=O)CC3CC3)C2)C1` (stereo not given), the cytotoxicity at 10 µM was determined as 7.71%.

Regarding `CC(C)c1nc(C2CCCN2CCN2CCCCC2)no1` (stereo not given), the cytotoxicity at 10 µM is -4.58%.

Regarding `Cc1cc(C)n(CC2CN(CCOc3ccccc3C#N)CCO2)n1` (stereo not given), the cytotoxicity at 10 µM was -3.71%.

On to `Cc1cc(C(=O)NCC(O)c2c(Cl)cccc2Cl)nn1C` (stereo not given), for which the cytotoxicity at 10 µM was -9.38%.

As for `Cc1ccc(N2C[C@H]3OCC[C@H]3[C@H](C(=O)NCc3ccco3)C2)nn1`, the cytotoxicity at 10 µM was -67.4%.

`CC(C)OC(=O)N1CCC(Nc2ncc(Br)cn2)CC1`: the cytotoxicity at 10 µM is -0.951%.

On to `O=S(=O)(C1CC1)N1CCOC2(CCCN(Cc3ccccn3)C2)C1` (stereo not given), for which the cytotoxicity at 10 µM is -0.78%.

In the case of `CC[C@H]1N(CC2CCOCC2)CCC[C@]12CCC(=O)N2`, the cytotoxicity at 10 µM amounted to 8.71%.

On to `CN(C)C1COC2(CCN(Cc3nccs3)CC2)C1` (stereo not given), for which the cytotoxicity at 10 µM came to 2.02%.

For the compound `CCN1CCN(C(=O)NCc2ccccc2Cn2cncn2)CC1`, the cytotoxicity at 10 µM is 0.663%.

Regarding `c1ccc(CN2CC[C@@H]3[C@@H](CO[C@@H]3CNc3ncccn3)C2)nc1`, the cytotoxicity at 10 µM is -4.09%.

In the case of `C[C@H](NS(C)(=O)=O)C(=O)NCc1cc(-c2ccco2)n(CC(F)(F)F)n1`, the cytotoxicity at 10 µM is -13%.

On to `O=C(Nc1ccc(CCN2CCC(O)CC2)cc1)C1CCCCC1`, for which the cytotoxicity at 10 µM was -17.7%.

In the case of `O=C(c1ncccn1)N1CCC[C@]2(C[C@@H](Oc3ncccc3F)CO2)C1`, the cytotoxicity at 10 µM is -4.28%.

Consider `O=C(c1cnn2c(-c3ccco3)ccnc12)N1CCCCCC1`, for which the cytotoxicity at 10 µM is 14.4%.

On to `CN(Cc1ccc2c(c1)OCCO2)C(=O)Cn1cccnc1=O`, for which the cytotoxicity at 10 µM is 3.01%.

For `COc1c(C)cnc(CN(C)C2CCN(C3CCOCC3)CC2)c1C`, the cytotoxicity at 10 µM is -17.7%.

Turning to `O=C(Cc1cccnc1)NC1COc2ccccc2C1=O` (stereo not given), the cytotoxicity at 10 µM was -3.77%.

Regarding `O=C(NCC(=O)N1CC2(CCCC2)c2c(F)cccc21)C1CC1`, the cytotoxicity at 10 µM was -3.47%.

Turning to `O=C(c1ccc2cccc(F)c2n1)N1CCN(CCn2cccc2)CC1`, the cytotoxicity at 10 µM was 13.5%.

Turning to `CC(C(=O)N1CCN(Cc2ccc3c(c2)OCO3)CC1)n1ccnc1` (stereo not given), the cytotoxicity at 10 µM was -9.57%.

`CCCS(=O)(=O)N1CCC2(CC(C(=O)NCc3cccnc3)=NO2)C1` (stereo not given): the cytotoxicity at 10 µM is -4.51%.

For the compound `O=C(CCOc1ccccc1F)NC1CCCN(c2ccccn2)C1` (stereo not given), the cytotoxicity at 10 µM is -5.67%.

For the compound `COc1ccc(CC(=O)NC2CCc3nc(C)cn3C2)cc1` (stereo not given), the cytotoxicity at 10 µM turned out to be 9.55%.

Turning to `CC1(C)CC1(C(=O)N1CC(c2cccnc2)C1)c1ccccc1F` (stereo not given), the cytotoxicity at 10 µM is -10.7%.

Consider `CCc1nc(N2CCC3(CCC(=O)N(CCCO)C3)CC2)no1`, for which the cytotoxicity at 10 µM was 0.814%.

Take `CC(C)Oc1cccc(F)c1C(C(=O)O)N(C)Cc1ccon1` (stereo not given): the cytotoxicity at 10 µM is -33.5%.

Consider `Cc1nc(CSCCC(=O)NCC(=O)NC(C)C)cs1`, for which the cytotoxicity at 10 µM is -2.03%.

Turning to `Cc1cc(CN(C)C(=O)c2ccc(Cl)c(S(C)(=O)=O)c2)no1`, the cytotoxicity at 10 µM is -2.77%.

In the case of `CN(C)CC1CN(Cc2ccsc2)Cc2nccn2C1` (stereo not given), the cytotoxicity at 10 µM was found to be 1.72%.

Take `COc1nc2ccccc2cc1CN1CCCC(CNC(C)=O)C1` (stereo not given): the cytotoxicity at 10 µM was 1.9%.

For `COc1cc(CN2CCC(COCc3ccccc3)CC2)cc(OC)c1`, the cytotoxicity at 10 µM was -3.38%.

In the case of `CCOC(=O)CC(c1cccc(OC)c1OC)c1c(C)[nH][nH]c1=O` (stereo not given), the cytotoxicity at 10 µM was determined as 0.0535%.

Take `CC(=O)N1CCCc2cc(Nc3nccn(C)c3=O)ccc21`: the cytotoxicity at 10 µM was -49.4%.

In the case of `CS(=O)(=O)N1CCOCC2(CCN(c3ccccn3)C2)C1` (stereo not given), the cytotoxicity at 10 µM is 14.3%.

For `CC(C)c1cc(C(=O)N2CCOC3(CCCC3)C2)no1`, the cytotoxicity at 10 µM is -6.2%.

Turning to `CO[C@@H]1CC[C@H]2[C@H]1OCCN2C(=O)c1ccc(C)o1`, the cytotoxicity at 10 µM worked out at 3.68%.

As for `Cc1nc2c(c(C)c1CC(=O)NCc1cccs1)c(=O)[nH]n2C`, the cytotoxicity at 10 µM was -34.2%.

`CC(C)(C)NC(=O)C[C@@H]1CCNC[C@@H]1Cc1cc(C(C)(C)C)on1`: the cytotoxicity at 10 µM turned out to be 4.37%.

In the case of `O=C(c1ncccn1)N1CCC[C@]2(C[C@@H](OCC3CC3)CO2)C1`, the cytotoxicity at 10 µM is -89.7%.

As to `N#CC1(NC(=O)c2nccc3ccccc23)CCC1`, the cytotoxicity at 10 µM worked out at 6.13%.

As for `COC1CCN(C(=O)c2ccccc2NCc2cccnc2)CC1`, the cytotoxicity at 10 µM was -7.22%.

For the compound `O=S1(=O)NC(c2ccnc(N3CCCC3)n2)=Nc2ccccc21`, the cytotoxicity at 10 µM was found to be 12.8%.

Regarding `Cc1cc(N2CCN(C3CCSCC3)CC2)n2nc(C)c(C)c2n1`, the cytotoxicity at 10 µM turned out to be 0.0879%.

Consider `CCN(CC)Cc1ccc(C(=O)N2CCCC2Cn2cccn2)cc1` (stereo not given), for which the cytotoxicity at 10 µM is -10.7%.

As to `CN(C)CCN1CC2(CCC1=O)CCN(C(=O)c1ccn(C)n1)CC2`, the cytotoxicity at 10 µM is -11%.

Consider `Cc1ccc(S(=O)(=O)c2ncccc2CN2CCOCC2)cc1`, for which the cytotoxicity at 10 µM is -41%.

As for `CN(C)C(=O)c1cccc(NC(=O)c2cnn(C)c2)c1`, the cytotoxicity at 10 µM is -1.96%.

`CCOC[C@]12COC[C@H]1CN(Cc1cccc(OC)c1)C2`: the cytotoxicity at 10 µM was -75.9%.

In the case of `c1ccc(-c2nc(CN3CCCC3Cn3cccn3)no2)cc1` (stereo not given), the cytotoxicity at 10 µM was -6.69%.

As to `CCCS(=O)(=O)N1CCC2(CC1)CC(N1CCCC1)c1ccccc12` (stereo not given), the cytotoxicity at 10 µM was -0.664%.

Regarding `CNC(=O)c1cn2cc(-c3cccc(Cl)c3)n(CC=C(C)C)c(=O)c2n1`, the cytotoxicity at 10 µM was -52.8%.

With `CC(c1ncc(C(C)(C)C)o1)N1CCN(Cc2ccco2)CC1` (stereo not given), the cytotoxicity at 10 µM turned out to be 5.3%.

For the compound `O=C1NC2(CCN(Cc3ccc(F)cc3)CC2)CC1c1ccncc1` (stereo not given), the cytotoxicity at 10 µM stood at 3.16%.

Turning to `COc1ncccc1CNC(=O)C1=NN(c2ccccc2)C(=O)CN1`, the cytotoxicity at 10 µM is 2.54%.

With `COCCN1CCC2(CC1)C(=O)Nc1ccc(C(=O)NC(C)C)cc12`, the cytotoxicity at 10 µM was determined as 2.02%.

For the compound `Cc1ncsc1CN1CC[C@H]2C[C@H](c3ccncn3)O[C@@H]2C1`, the cytotoxicity at 10 µM came to 4.87%.

Turning to `Cc1noc(C)c1CN1CCN(Cc2nccn2C)C(C)C1` (stereo not given), the cytotoxicity at 10 µM is -5.38%.

For the compound `O=C(C[S+]([O-])Cc1csc(C2CCCC2)n1)NC1CCCC1` (stereo not given), the cytotoxicity at 10 µM is -38.2%.

Regarding `CN1CCCc2cc(CNC(=O)c3cccnc3O)ccc21`, the cytotoxicity at 10 µM was -1.68%.

As for `NC(=O)NCC(=O)N1CCCC(c2nccn2CC2CCC2)C1` (stereo not given), the cytotoxicity at 10 µM is -4.59%.

For `COc1ccc(C(=O)NCCN(C)C)c(I)c1`, the cytotoxicity at 10 µM was -1.93%.

Consider `O=C(c1ccc[nH]1)N1CCc2c(COCc3ccncc3)cncc2C1`, for which the cytotoxicity at 10 µM was 14.7%.

`COCCC(=O)N1CCC(c2cc3ncc(C)nc3[nH]2)CC1`: the cytotoxicity at 10 µM was -8.86%.

For `c1ccc(-c2nnc([C@H]3CCN(C4CCC4)C3)o2)cc1`, the cytotoxicity at 10 µM amounted to 1.74%.
